# Source: ChEMBL document CHEMBL1926569, “Novel (E)-1-(4-methyl-2-(alkylamino)thiazol-5-yl)-3-arylprop-2-en-1-ones as potent antimicrobial agents” (2011)
# Experiments:
# Talaromyces funiculosus [1] = assay: Ratio of bifonazole to compound for Penicillium funiculosum ATCC 36839; type: functional
# Aspergillus flavus [2] = assay: Antifungal activity against Aspergillus flavus ATCC 9643 incubated for 72 hrs followed by serial sub-cultivation for 72 hrs by serial dilution technique; type: functional; conditions: ATCC 9643, 72 h
# Summary of the method: (§1)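 MFC: material from 72 h malt broth microdilution wells was serially sub-cultured into fresh broth plates and incubated a further 72 h at 28 °C. Fungicidal concentration is taken from growth after sub-culture. Duplicate, repeated three times.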
# Aspergillus ochraceus [3] = assay: Ratio of bifonazole to compound for Aspergillus ochraceus ATCC 12066; type: functional
# Aspergillus ochraceus [4] = assay: Antifungal activity against Aspergillus ochraceus ATCC 12066 after 72 hrs by serial dilution technique; type: functional; conditions: ATCC 12066, 72 h
# Summary of the method: (§2)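 Modified microdilution in 96-well plates. Fungi were kept on malt agar at 4 °C. Spores were washed off in sterile 0.85% saline with 0.1% Tween 80. Compounds were dissolved at 1 mg/ml in 5% DMSO with 0.1% Tween 80 and added to malt broth with inoculum. Plates were shaken at 160 rpm for 72 h at 28 °C. Duplicate, repeated three times.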
# Escherichia coli [5] = assay: Antibacterial activity against Escherichia coli ATCC 35210 incubated for 24 hrs followed by serial sub-cultivation for 24 hrs by microdilution; type: functional; conditions: ATCC 35210, 24 h
# Summary of the method: (§3)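 MBC: after the 24 h LB broth microdilution (1.0 × 10⁴ CFU per well, 160 rpm), wells were serially sub-cultured into fresh broth plates and incubated a further 24 h. MBC is the lowest concentration with no visible growth, taken as 99.5% killing of the original inoculum. Duplicate, repeated three times.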
# Staphylococcus aureus [6] = assay: Antibacterial activity against Staphylococcus aureus ATCC 6538 after 24 hrs by microdilution method; type: functional; conditions: ATCC 6538, 24 h
# Summary of the method: (§4)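 Broth microdilution in 96-well plates. Bacterial suspensions were adjusted in sterile saline to 1.0 × 10⁵ CFU/ml, prepared daily and kept at 4 °C. Compound was added to LB broth with 1.0 × 10⁴ CFU per well and shaken at 160 rpm for 24 h at […] (so in the source). MIC is the lowest concentration with no visible growth under a binocular microscope. OD655 was also read. Duplicate, repeated three times.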
# Candida albicans [7] = assay: Ratio of ketoconazole to compound for Candida albicans isolated from human; type: functional
# Aspergillus fumigatus [8] = assay: Ratio of ketoconazole to compound for Aspergillus fumigatus isolated from human; type: functional
# Candida albicans [9] = assay: Ratio of bifonazole to compound for Candida albicans isolated from human; type: functional
# Listeria monocytogenes [10] = assay: Antibacterial activity against Listeria monocytogenes NCTC 7973 incubated for 24 hrs followed by serial sub-cultivation for 24 hrs by microdilution; type: functional; conditions: NCTC 7973, 24 h; summary of the method: as §3
# Listeria monocytogenes [11] = assay: Antibacterial activity against Listeria monocytogenes NCTC 7973 after 24 hrs by microdilution method; type: functional; conditions: NCTC 7973, 24 h; summary of the method: as §4
# Micrococcus flavus [12] = assay: Antibacterial activity against Micrococcus flavus ATCC 10240 incubated for 24 hrs followed by serial sub-cultivation for 24 hrs by microdilution; type: functional; conditions: ATCC 10240, 24 h; summary of the method: as §3
# Aspergillus niger [13] = assay: Antifungal activity against Aspergillus niger ATCC 6275 after 72 hrs by serial dilution technique; type: functional; conditions: ATCC 6275, 72 h; summary of the method: as §2
# Aspergillus niger [14] = assay: Antifungal activity against Aspergillus niger ATCC 6275 incubated for 72 hrs followed by serial sub-cultivation for 72 hrs by serial dilution technique; type: functional; conditions: ATCC 6275, 72 h; summary of the method: as §1
# Penicillium ochrochloron [15] = assay: Antifungal activity against Penicillium ochrochloron ATCC 9112 incubated for 72 hrs followed by serial sub-cultivation for 72 hrs by serial dilution technique; type: functional; conditions: ATCC 9112, 72 h; summary of the method: as §1
# Aspergillus flavus [16] = assay: Antifungal activity against Aspergillus flavus ATCC 9643 after 72 hrs by serial dilution technique; type: functional; conditions: ATCC 9643, 72 h; summary of the method: as §2
# Talaromyces funiculosus [17] = assay: Antifungal activity against Penicillium funiculosum ATCC 36839 after 72 hrs by serial dilution technique; type: functional; conditions: ATCC 36839, 72 h; summary of the method: as §2
# Escherichia coli [18] = assay: Antibacterial activity against Escherichia coli ATCC 35210 after 24 hrs by microdilution method; type: functional; conditions: ATCC 35210, 24 h; summary of the method: as §4
# Enterococcus faecalis [19] = assay: Antibacterial activity against Enterococcus faecalis isolated from human after 24 hrs by microdilution method; type: functional; summary of the method: as §4
# Talaromyces funiculosus [20] = assay: Antifungal activity against Penicillium funiculosum ATCC 36839 incubated for 72 hrs followed by serial sub-cultivation for 72 hrs by serial dilution technique; type: functional; conditions: ATCC 36839, 72 h; summary of the method: as §1
# Pseudomonas aeruginosa [21] = assay: Antibacterial activity against Pseudomonas aeruginosa ATCC 27853 incubated for 24 hrs followed by serial sub-cultivation for 24 hrs by microdilution; type: functional; conditions: ATCC 27853, 24 h; summary of the method: as §3
# Trichoderma viride [22] = assay: Ratio of bifonazole to compound for Trichoderma viride IAM 5061; type: functional
# Enterococcus faecalis [23] = assay: Antibacterial activity against Enterococcus faecalis isolated from human incubated for 24 hrs followed by serial sub-cultivation for 24 hrs by microdilution; type: functional; summary of the method: as §3
# Candida albicans [24] = assay: Antifungal activity against Candida albicans isolated from human after 72 hrs by serial dilution technique; type: functional; summary of the method: as §2
# Micrococcus flavus [25] = assay: Antibacterial activity against Micrococcus flavus ATCC 10240 after 24 hrs by microdilution method; type: functional; conditions: ATCC 10240, 24 h; summary of the method: as §4
# Aspergillus ochraceus [26] = assay: Antifungal activity against Aspergillus ochraceus ATCC 12066 incubated for 72 hrs followed by serial sub-cultivation for 72 hrs by serial dilution technique; type: functional; conditions: ATCC 12066, 72 h; summary of the method: as §1
# Trichoderma viride [27] = assay: Antifungal activity against Trichoderma viride IAM 5061 incubated for 72 hrs followed by serial sub-cultivation for 72 hrs by serial dilution technique; type: functional; conditions: IAM 5061, 72 h; summary of the method: as §1
# Pseudomonas aeruginosa [28] = assay: Ratio of ampicillin MIC to compound MIC for Pseudomonas aeruginosa ATCC 27853; type: functional
# Aspergillus niger [29] = assay: Ratio of bifonazole to compound for Aspergillus niger ATCC 6275; type: functional
# Penicillium ochrochloron [30] = assay: Ratio of ketoconazole to compound for Penicillium ochrochloron ATCC 9112; type: functional
# Trichoderma viride [31] = assay: Antifungal activity against Trichoderma viride IAM 5061 after 72 hrs by serial dilution technique; type: functional; conditions: IAM 5061, 72 h; summary of the method: as §2
# Candida albicans [32] = assay: Antifungal activity against Candida albicans isolated from human incubated for 72 hrs followed by serial sub-cultivation for 72 hrs by serial dilution technique; type: functional; summary of the method: as §1
# Bacillus cereus [33] = assay: Antibacterial activity against clinical isolate of Bacillus cereus incubated for 24 hrs followed by serial sub-cultivation for 24 hrs by microdilution; type: functional; summary of the method: as §3
# Pseudomonas aeruginosa [34] = assay: Antibacterial activity against Pseudomonas aeruginosa ATCC 27853 after 24 hrs by microdilution method; type: functional; conditions: ATCC 27853, 24 h; summary of the method: as §4
# Aspergillus ochraceus [35] = assay: Ratio of ketoconazole to compound for Aspergillus ochraceus ATCC 12066; type: functional
# Bacillus cereus [36] = assay: Antibacterial activity against clinical isolate of Bacillus cereus after 24 hrs by microdilution method; type: functional; summary of the method: as §4
# Staphylococcus aureus [37] = assay: Antibacterial activity against Staphylococcus aureus ATCC 6538 incubated for 24 hrs followed by serial sub-cultivation for 24 hrs by microdilution method; type: functional; conditions: ATCC 6538, 24 h; summary of the method: as §3
# Penicillium ochrochloron [38] = assay: Antifungal activity against Penicillium ochrochloron ATCC 9112 after 72 hrs by serial dilution technique; type: functional; conditions: ATCC 9112, 72 h; summary of the method: as §2
# Penicillium ochrochloron [39] = assay: Ratio of bifonazole to compound for Penicillium ochrochloron ATCC 9112; type: functional
# Salmonella typhimurium [40] = assay: Antibacterial activity against Salmonella Typhimurium ATCC 13311 after 24 hrs by microdilution method; type: functional, Salmonella enterica subsp. enterica serovar Typhimurium; conditions: Salmonella enterica, ATCC 13311, 24 h; summary of the method: as §4
# Salmonella typhimurium [41] = assay: Antibacterial activity against Salmonella Typhimurium ATCC 13311 incubated for 24 hrs followed by serial sub-cultivation for 24 hrs by microdilution; type: functional, Salmonella enterica subsp. enterica serovar Typhimurium; conditions: Salmonella enterica, ATCC 13311, 24 h; summary of the method: as §3
# Aspergillus ochraceus [42] = assay: Antifungal activity against Aspergillus ochraceus after 72 hrs by serial dilution technique
# Aspergillus fumigatus [43] = assay: Antifungal activity against Aspergillus fumigatus isolated from human incubated for 72 hrs followed by serial sub-cultivation for 72 hrs by serial dilution technique; type: functional; summary of the method: as §1
smiles,measurement,setting,value
CCNc1nc(C)c(C(=O)/C=C/c2cccc(Br)c2)s1,Ratio,Talaromyces funiculosus [1],10
same,MFC,Aspergillus flavus [2],57.1 µM
same,Ratio,Aspergillus ochraceus [3],10
same,MIC,Aspergillus ochraceus [4],28.9 µM
same,MBC,Escherichia coli [5],71.4 µM
same,MIC,Staphylococcus aureus [6],57.1 µM
same,Ratio,Candida albicans [7],10
same,Ratio,Aspergillus fumigatus [8],10
same,Ratio,Candida albicans [9],10
same,MBC,Listeria monocytogenes [10],100 µM
same,MIC,Listeria monocytogenes [11],85.7 µM
same,MBC,Micrococcus flavus [12],85.7 µM
same,MIC,Aspergillus niger [13],42.9 µM
same,MFC,Aspergillus niger [14],57.1 µM
same,MFC,Penicillium ochrochloron [15],58.2 µM
same,MIC,Aspergillus flavus [16],42.9 µM
same,MIC,Talaromyces funiculosus [17],28.9 µM
same,MIC,Escherichia coli [18],57.1 µM
same,MIC,Enterococcus faecalis [19],57.1 µM
same,MFC,Talaromyces funiculosus [20],42.9 µM
same,MBC,Pseudomonas aeruginosa [21],71.4 µM
same,Ratio,Trichoderma viride [22],10
same,MBC,Enterococcus faecalis [23],71.4 µM
same,MIC,Candida albicans [24],28.9 µM
same,MIC,Micrococcus flavus [25],57.1 µM
same,MFC,Aspergillus ochraceus [26],42.9 µM
same,MFC,Trichoderma viride [27],57.2 µM
same,Ratio,Pseudomonas aeruginosa [28],10
same,Ratio,Aspergillus niger [29],10
same,Ratio,Penicillium ochrochloron [30],10
same,MIC,Trichoderma viride [31],28.9 µM
same,MFC,Candida albicans [32],57.2 µM
same,MBC,Bacillus cereus [33],71.4 µM
same,MIC,Pseudomonas aeruginosa [34],57.1 µM
same,Ratio,Aspergillus ochraceus [35],10
same,MIC,Bacillus cereus [36],28.6 µM
same,MBC,Staphylococcus aureus [37],71.4 µM
same,MIC,Penicillium ochrochloron [38],28.9 µM
same,Ratio,Penicillium ochrochloron [39],10
same,MIC,Salmonella typhimurium [40],57.1 µM
same,MBC,Salmonella typhimurium [41],71.4 µM
same,MIC,Aspergillus ochraceus [42],42.9 µM
same,MFC,Aspergillus fumigatus [43],57.1 µM
